Data reported in ChEMBL document CHEMBL1123812, “Pyrroloisoquinoline antidepressants. 2. In-depth exploration of structure-activity relationships” (J Med Chem, 1987).
Activity calls are given as the source filed them.

Experiments:
[1] = molecular target: Sodium-dependent serotonin transporter (Rattus norvegicus) (UniProt P31652); assay: Ability to inhibit the uptake of [3H]- serotonin(5-HT) 0.1 uM concentration at rat brain synaptosomes; assay type: functional, subcellular
In short: (§1)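 Male Wistar rat brain synaptosomes (P2 fraction): hypothalamus for NE, striatum for DA, cerebral cortex for 5-HT. Buffer is Tris- or HEPES-buffered salt medium with glucose, ascorbate and nialamide, pH 7.4 at 37 °C. Preincubated 10 min at 37 °C with compound. Uptake started with [3H]NE 100–300 nM, [3H]DA 50–300 nM or [3H]5-HT 100–200 nM, incubated 3 min (DA) or 6–10 min (NE, 5-HT). Blanks held on ice. Filtered, counted by scintillation.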

[2] = molecular target: Sodium-dependent dopamine transporter (Rattus norvegicus) (UniProt P23977); assay: Ability to inhibit the uptake of [3H]dopamine (DA) 0.1 uM concentration at rat brain synaptosomes; assay type: functional, subcellular; in short: as §1
Sequence of Sodium-dependent dopamine transporter (Rattus norvegicus) (P23977 whole entry): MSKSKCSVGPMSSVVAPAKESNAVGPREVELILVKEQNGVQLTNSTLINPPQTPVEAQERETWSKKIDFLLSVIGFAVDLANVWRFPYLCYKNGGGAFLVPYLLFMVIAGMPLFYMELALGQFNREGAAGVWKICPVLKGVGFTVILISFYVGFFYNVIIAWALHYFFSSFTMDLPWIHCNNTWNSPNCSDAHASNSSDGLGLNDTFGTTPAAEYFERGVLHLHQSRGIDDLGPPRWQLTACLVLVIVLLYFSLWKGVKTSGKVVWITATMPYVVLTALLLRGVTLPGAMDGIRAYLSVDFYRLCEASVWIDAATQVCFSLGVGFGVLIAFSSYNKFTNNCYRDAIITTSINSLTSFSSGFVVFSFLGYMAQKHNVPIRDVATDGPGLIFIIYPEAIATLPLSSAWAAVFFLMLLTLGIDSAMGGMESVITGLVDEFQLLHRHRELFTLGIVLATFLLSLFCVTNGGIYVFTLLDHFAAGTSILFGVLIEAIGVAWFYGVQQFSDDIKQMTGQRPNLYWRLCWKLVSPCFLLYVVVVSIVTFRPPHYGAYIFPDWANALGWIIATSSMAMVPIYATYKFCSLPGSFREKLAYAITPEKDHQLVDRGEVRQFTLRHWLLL

[3] = molecular target: Norepinephrine transporter (Rattus norvegicus) (UniProt Q9WTR4); assay: Ability to inhibit the uptake of [3H]norepinephrine (NE) 0.1 uM concentration at rat brain synaptosomes; assay type: functional, subcellular; in short: as §1
Sequence of Norepinephrine transporter (Rattus norvegicus) (Q9WTR4 as listed by the source): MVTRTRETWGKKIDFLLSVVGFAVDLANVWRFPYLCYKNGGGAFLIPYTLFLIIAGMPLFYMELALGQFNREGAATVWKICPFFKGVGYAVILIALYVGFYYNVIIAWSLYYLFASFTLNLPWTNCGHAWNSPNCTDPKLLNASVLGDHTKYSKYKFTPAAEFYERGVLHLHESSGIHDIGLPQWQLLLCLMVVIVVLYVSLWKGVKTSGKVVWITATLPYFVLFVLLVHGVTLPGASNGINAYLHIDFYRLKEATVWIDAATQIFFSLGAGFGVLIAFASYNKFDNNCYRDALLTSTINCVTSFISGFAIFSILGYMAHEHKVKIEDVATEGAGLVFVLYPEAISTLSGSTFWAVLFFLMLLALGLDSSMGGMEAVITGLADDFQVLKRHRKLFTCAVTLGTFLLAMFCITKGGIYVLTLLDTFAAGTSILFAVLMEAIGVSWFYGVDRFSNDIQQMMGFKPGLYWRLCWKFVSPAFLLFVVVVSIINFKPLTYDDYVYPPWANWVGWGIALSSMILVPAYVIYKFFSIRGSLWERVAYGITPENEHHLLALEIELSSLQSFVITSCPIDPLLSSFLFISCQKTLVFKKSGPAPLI

Mus musculus [4] = organism: Mus musculus; assay: Gross behavioral effects ascertained in mice; W indicates weak stimulant or depressant activity of little significance.; assay type: functional, organism-based
In short: (§2)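 Male Swiss Webster mice, 18–24 g, three per dose, given ip doses of 1, 3, 10, 30, 100 and 300 mg/kg. Observed for gross behavior and held for 4 days. Scored as weak (W), stimulant (S), depressant (D) or convulsant (C).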

Mus musculus [5] = assay: (§3) Ability to antagonise intraperitoneal dose; inactive (<10% antagonism) at 30 mgjkg is represented as I-30.; assay type: functional, organism-based
In short: (§4)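 Nonfasted male Swiss Webster mice, 18–24 g, ten per dose level and in saline controls. Test compound given ip 30 min before tetrabenazine 32 mg/kg ip; dose expressed as free base. Motor activity and ptosis scored. Control response ≤90% corrected by Abbott's formula.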

Mus musculus [6] = assay: as §3; assay type: functional, organism-based; in short: as §4; remark: listed apart in the source
D(1A) dopamine receptor = D(1A) dopamine receptor (Rattus norvegicus, UniProt P18901); assay: Binding affinity towards Dopamine receptor D1
Sequence of D(1A) dopamine receptor (P18901 whole entry): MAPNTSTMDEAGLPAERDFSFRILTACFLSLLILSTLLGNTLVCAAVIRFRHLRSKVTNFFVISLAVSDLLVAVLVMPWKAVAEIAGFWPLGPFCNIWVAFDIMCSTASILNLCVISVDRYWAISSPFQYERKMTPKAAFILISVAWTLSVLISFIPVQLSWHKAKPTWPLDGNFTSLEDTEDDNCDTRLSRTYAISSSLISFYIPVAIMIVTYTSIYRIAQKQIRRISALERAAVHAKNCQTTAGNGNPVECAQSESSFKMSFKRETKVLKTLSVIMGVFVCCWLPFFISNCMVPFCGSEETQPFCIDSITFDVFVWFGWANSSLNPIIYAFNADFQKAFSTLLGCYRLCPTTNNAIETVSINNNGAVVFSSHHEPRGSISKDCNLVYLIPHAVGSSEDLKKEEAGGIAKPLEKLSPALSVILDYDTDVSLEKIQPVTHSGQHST

Mus musculus [7] = organism: Mus musculus; assay: Antagonism of tetrabenazine (TBZ)-induced depression measured in mice by motor activity; assay type: functional; conditions: Mus musculus; read-out: ED50; in short: as §4
[8] = molecular target: Sodium-dependent dopamine transporter (Rattus norvegicus, UniProt P23977); assay: Inhibition of the uptake of tritiated dopamine (DA) in rat synaptosomes; assay type: subcellular, Brain
Sequence of Sodium-dependent dopamine transporter (P23977 whole entry): as the sequence (P23977 whole entry) above

D(2) dopamine receptor = D(2) dopamine receptor (Rattus norvegicus, UniProt P61169); assay: Binding affinity towards Dopamine receptor D2
Sequence of D(2) dopamine receptor (P61169 whole entry): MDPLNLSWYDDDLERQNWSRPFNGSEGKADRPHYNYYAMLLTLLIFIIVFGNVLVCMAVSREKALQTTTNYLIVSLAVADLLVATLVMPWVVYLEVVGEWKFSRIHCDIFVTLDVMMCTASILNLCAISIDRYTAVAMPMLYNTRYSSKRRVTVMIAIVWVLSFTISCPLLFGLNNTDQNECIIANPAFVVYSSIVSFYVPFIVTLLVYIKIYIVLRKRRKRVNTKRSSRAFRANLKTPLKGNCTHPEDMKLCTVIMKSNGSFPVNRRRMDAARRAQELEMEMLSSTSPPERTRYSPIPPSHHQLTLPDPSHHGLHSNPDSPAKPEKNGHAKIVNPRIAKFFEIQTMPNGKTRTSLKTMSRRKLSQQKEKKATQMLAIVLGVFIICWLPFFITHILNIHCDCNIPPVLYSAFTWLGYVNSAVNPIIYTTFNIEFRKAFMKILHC

[9] = molecular target: Serotonin 1 (5-HT1) receptor (Rattus norvegicus) (UniProt P28564+P30940+P19327+P28565); assay: Binding affinity towards serotonin S1 receptor at 1.0 uM; assay type: protein assay
In short: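 Rat brain crude synaptic membranes in 20 mM NaHEPES pH 7.5. Ligands: α1 cortex […] 0.4 nM, nonspecific with (-)-NE 100 μM, 30 min at 25 °C. […] D2 striatum [3H]spiperone 0.05 nM with (+)-butaclamol 1 μM, 45 min at 37 °C. S1 cortex [3H]5-HT 1 nM plus glutathione and MgCl2, with 5-HT 10 μM, 20 min at 37 °C. […] Samples filtered on GF/B and counted.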

Mus musculus [10] = organism: Mus musculus; assay: Antagonism of tetrabenazine (TBZ)-induced depression in mice measured for ptosis; assay type: functional; conditions: Mus musculus; read-out: ED50; in short: as §4
[11] = molecular target: T1, Adrenergic receptor alpha-1 (Rattus norvegicus, UniProt P15823+P23944+P43140); assay: Binding affinity towards alpha-1 adrenergic receptor; assay type: protein assay
T1 sequence (P15823 whole entry): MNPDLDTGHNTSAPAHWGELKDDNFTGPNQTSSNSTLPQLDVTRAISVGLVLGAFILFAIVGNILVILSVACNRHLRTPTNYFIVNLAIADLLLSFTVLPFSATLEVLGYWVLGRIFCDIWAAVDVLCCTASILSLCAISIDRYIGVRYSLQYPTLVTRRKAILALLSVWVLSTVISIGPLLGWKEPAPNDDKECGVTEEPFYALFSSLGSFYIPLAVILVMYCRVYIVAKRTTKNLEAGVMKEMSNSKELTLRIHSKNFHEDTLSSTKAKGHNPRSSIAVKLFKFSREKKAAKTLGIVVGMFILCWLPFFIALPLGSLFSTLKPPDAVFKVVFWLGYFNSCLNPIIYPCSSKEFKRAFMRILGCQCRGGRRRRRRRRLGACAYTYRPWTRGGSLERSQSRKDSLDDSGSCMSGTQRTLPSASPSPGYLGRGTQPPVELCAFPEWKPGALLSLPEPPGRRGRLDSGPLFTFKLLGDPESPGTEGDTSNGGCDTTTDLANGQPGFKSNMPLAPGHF
T1 sequence (P23944 whole entry): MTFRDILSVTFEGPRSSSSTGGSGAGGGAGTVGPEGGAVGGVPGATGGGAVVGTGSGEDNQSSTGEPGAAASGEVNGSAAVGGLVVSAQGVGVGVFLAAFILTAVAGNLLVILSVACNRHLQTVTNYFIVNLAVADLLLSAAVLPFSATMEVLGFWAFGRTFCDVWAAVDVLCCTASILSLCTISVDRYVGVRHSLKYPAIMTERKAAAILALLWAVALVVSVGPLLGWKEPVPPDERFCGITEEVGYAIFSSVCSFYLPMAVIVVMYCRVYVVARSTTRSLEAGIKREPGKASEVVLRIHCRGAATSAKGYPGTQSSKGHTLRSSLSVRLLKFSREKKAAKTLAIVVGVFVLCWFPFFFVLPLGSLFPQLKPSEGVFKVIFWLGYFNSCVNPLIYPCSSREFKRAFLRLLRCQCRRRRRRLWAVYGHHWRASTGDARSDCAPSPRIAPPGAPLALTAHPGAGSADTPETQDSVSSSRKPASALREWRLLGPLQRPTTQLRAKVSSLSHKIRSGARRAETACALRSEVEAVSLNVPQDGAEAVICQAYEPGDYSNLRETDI
T1 sequence (P43140 whole entry): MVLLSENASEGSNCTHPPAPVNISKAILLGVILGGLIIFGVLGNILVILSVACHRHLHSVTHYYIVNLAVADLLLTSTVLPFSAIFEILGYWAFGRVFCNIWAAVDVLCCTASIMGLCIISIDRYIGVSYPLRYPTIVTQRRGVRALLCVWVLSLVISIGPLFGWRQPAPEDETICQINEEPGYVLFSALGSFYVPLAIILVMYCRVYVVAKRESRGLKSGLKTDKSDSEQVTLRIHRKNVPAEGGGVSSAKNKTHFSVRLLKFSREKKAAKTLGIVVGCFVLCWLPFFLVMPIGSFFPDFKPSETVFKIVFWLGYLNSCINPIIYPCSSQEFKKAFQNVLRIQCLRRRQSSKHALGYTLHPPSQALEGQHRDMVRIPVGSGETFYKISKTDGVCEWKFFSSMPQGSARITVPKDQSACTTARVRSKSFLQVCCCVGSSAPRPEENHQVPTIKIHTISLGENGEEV

[12] = molecular target: Serotonin 2 (5-HT2) receptor (Rattus norvegicus, UniProt P30994+P08909+P14842); assay: Binding affinity towards 5-hydroxytryptamine 2 receptor; assay type: protein assay
[13] = molecular target: Muscarinic acetylcholine receptor (Rattus norvegicus) (UniProt P08482+P08483+P08485+P08911+P10980); assay: Binding affinity towards Muscarinic acetylcholine receptor at 1.0 uM concentration; assay type: protein assay
[14] = molecular target: Adrenergic receptor alpha-2 (Rattus norvegicus) (UniProt P22086+P19328+P22909); assay: Binding affinity towards alpha-2 adrenergic receptor at 1.0 uM concentration; assay type: protein assay
[15] = molecular target: Norepinephrine transporter (Rattus norvegicus, UniProt Q9WTR4); assay: Inhibition of uptake of tritiated norepinephrine (NE) in rat synaptosomes; assay type: subcellular, Brain
Sequence of Norepinephrine transporter (Q9WTR4 whole entry): as the sequence (Q9WTR4 as listed by the source) above

Mus musculus [16] = organism: Mus musculus; assay: Gross behavioral effects ascertained in mice; W/C indicates weak stimulant or depressant activity of little significance/ overt convulsant; assay type: functional, organism-based
In short: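 Male Swiss Webster albino mice, 18–24 g, three per dose, given ip 1, 3, 10, 30, 100 and 300 mg/kg. Gross behaviour observed and held 4 days. Estimated LD50 range from lethality count on day 4. Scored as weak stimulant/depressant, significant stimulant, significant depressant or overt convulsant.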

Mus musculus [17] = assay: Ability to antagonise intraperitoneal dose; inactive (<10% antagonism) at 30 mg/kg is represented as I-30.; assay type: functional, organism-based; parameters: dose 30 mg/kg; in short: as §4
Rattus norvegicus [18] = organism: Rattus norvegicus; assay: Ability to inhibit the uptake of tritiated dopamine (DA) 1 uM concentration; assay type: functional
In short: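 Rat brain synaptosomal [3H]dopamine uptake: striatal P2 fraction, test compound at 1.00 μM. Preincubated at 37 °C, then 50–300 nM [3H]DA for 3 min. Blanks on ice. Filtration and scintillation counting; percent inhibition of control uptake.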

Mus musculus [19] = assay: Ability to antagonise intraperitoneal administration; weakly active (>=10% and <=30% antagonism) at 30 mg/kg is represented as >30; assay type: functional; conditions: ip; in short: as §4
[20] = molecular target: Sodium-dependent serotonin transporter (Rattus norvegicus) (UniProt P31652); assay: Inhibition of tritiated serotonin(5-HT) uptake at 0.1 uM concentration; assay type: functional; in short: as §1
Rattus norvegicus [21] = organism: Rattus norvegicus; assay: Ability to inhibit the uptake of tritiated norepinephrine (NE) at 0.1 uM concentration; assay type: functional; in short: as §1
Mus musculus [22] = organism: Mus musculus; assay: Gross behavioral effects ascertained in mice; C indicates overt convulsant; assay type: functional, organism-based; in short: as §2

Sequence of Sodium-dependent serotonin transporter (Rattus norvegicus) (P31652 whole entry): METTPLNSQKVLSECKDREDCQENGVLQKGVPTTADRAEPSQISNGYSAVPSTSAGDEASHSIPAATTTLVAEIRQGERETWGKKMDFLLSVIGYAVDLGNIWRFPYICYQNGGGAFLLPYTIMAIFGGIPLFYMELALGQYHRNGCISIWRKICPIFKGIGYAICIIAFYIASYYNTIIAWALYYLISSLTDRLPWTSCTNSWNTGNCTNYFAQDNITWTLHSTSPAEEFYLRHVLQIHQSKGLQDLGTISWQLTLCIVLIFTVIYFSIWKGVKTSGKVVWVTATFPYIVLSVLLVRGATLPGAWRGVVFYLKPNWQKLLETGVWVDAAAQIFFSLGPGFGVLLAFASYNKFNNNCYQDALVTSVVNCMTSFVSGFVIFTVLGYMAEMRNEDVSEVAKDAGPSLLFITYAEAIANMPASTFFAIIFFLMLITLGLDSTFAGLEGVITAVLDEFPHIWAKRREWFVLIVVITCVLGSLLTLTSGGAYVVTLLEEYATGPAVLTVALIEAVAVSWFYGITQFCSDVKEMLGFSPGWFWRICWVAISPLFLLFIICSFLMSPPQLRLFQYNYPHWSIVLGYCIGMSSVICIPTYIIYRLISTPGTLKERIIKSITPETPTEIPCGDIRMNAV

SMILES	inhibition [1] [%]	inhibition [2] [%]	inhibition [3] [%]	behavior (Mus musculus [4])	ED50 (Mus musculus [5])	ED50 (Mus musculus [7]) [mg/kg]	Ki [8] [µM]	Ki [15] [µM]	behavior (Mus musculus [16])	ED50 at 30 mg/kg (Mus musculus [19]) [mg/kg]	further results
c1ccc([C@@H]2CN3CC[C@@H]4CCCC[C@@]43c3ccccc32)cc1	4	33	0	Weak	inactive	–	–	–	–	–	ED50 (Mus musculus [6]): inactive
Br.Fc1ccc([C@@H]2CN3CCC[C@@H]3c3cc(F)ccc32)cc1	–	–	–	Partial stimulant	–	> 30	0.0077	0.00055	–	–	Ki (D(1A) dopamine receptor): 0.183 µM; Ki (D(2) dopamine receptor): 0.241 µM; inhibition [9]: -6%; ED50 (Mus musculus [10]): 0.05 mg/kg; Ki [11]: 0.536 µM; Ki [12]: 0.0074 µM; inhibition [13]: 0%; inhibition [14]: 25%
C[C@@]12CCCN1C[C@H](c1ccccc1)c1ccccc12	–	–	–	–	–	9.2	0.04	0.024	Weak/Overt convulsant	–	ED50 (Mus musculus [10]): 3.8 mg/kg
c1ccc2c(c1)CCN1CCC[C@@H]21	-10	–	1	–	–	–	–	–	Weak/Overt convulsant	–	ED50 (Mus musculus [17]): inactive; Inhibition (Rattus norvegicus [18]): 18%; ED50 (Mus musculus [6]): inactive
Cl.c1ccc([C@@H]2CN3CCC[C@H]3c3ccccc32)cc1	–	–	–	–	–	–	0.16	–	–	> 30	–
Br.COc1cc2c(cc1OC)[C@@H]1CCCN1C[C@H]2c1ccccc1	–	–	–	–	–	–	0.106	–	–	> 30	Ki (D(1A) dopamine receptor): 0.452 µM; Ki (D(2) dopamine receptor): 0.4 µM; inhibition [20]: 10%; ED50 (Mus musculus [17]): inactive; Inhibition (Rattus norvegicus [21]): 16%; behavior (Mus musculus [22]): Convulsant
O=[N+]([O-])c1ccc([C@@H]2CN3CCC[C@H]3c3ccccc32)cc1	25	21	10	Weak	–	> 30	–	–	–	> 30	–
F[C@@]1(c2ccccc2)CN2CCC[C@H]2c2ccccc21	-3	22	–	–	–	> 30	–	~0.1	Weak/Overt convulsant	> 30	–
C[C@H]1[C@@H](c2ccccc2)c2ccccc2[C@@H]2CCCN21	3	3	0	Weak	inactive	> 60	–	–	–	–	–
c1ccc([C@@]23CCCN2CCc2ccccc23)cc1	4	0	4	–	inactive	> 60	–	–	Weak/Overt convulsant	–	–
